The source of these data is ChEMBL document CHEMBL3580551, “Soudanones A-G: Antifungal Isochromanones from the Ascomycetous Fungus Cadophora sp. Isolated from an Iron Mine” (2015).

Assay [1] relates to Bacillus subtilis. The assay can be described thus: Antimicrobial activity against Bacillus subtilis ATCC 6633 assessed as inhibition of microbial growth by microbroth dilution assay. Format: functional. An outline of the steps:
(§1)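 Broth microdilution susceptibility test against the listed ATCC bacterial strain. Tetracycline at 10 μg/mL served as the positive-control antibiotic. Growth inhibition was read in broth, with MIC values reported.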
A general note: Broth dilution looks for growth in wells or tubes with falling amounts of substance.

Assay [2] deals with Staphylococcus aureus. The assay can be described thus: Antimicrobial activity against methicillin-resistant Staphylococcus aureus ATCC 43300 assessed as inhibition of microbial growth by microbroth dilution assay. Type of assay: functional. An outline of the steps: (§2)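 Broth microdilution susceptibility test; the read-out is MIC. The reference antibiotic was tetracycline at 10 μg/mL for MRSA ATCC 43300 and penicillin G at 10 μg/mL for E. faecalis ATCC 51299.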

In assay [3] the test system is Klebsiella pneumoniae. The assay can be described thus: Antimicrobial activity against Klebsiella pneumoniae ATCC 13883 assessed as inhibition of microbial growth by microbroth dilution assay. Type of assay: functional. An outline of the steps:
as §1

Assay [4] deals with Enterococcus faecalis. The assay can be described thus: Antimicrobial activity against vancomycin-resistant Enterococcus faecalis ATCC 51299 assessed as inhibition of microbial growth by microbroth dilution assay. Type of assay: functional. The procedure, abridged: as §2
The test system of assay [5] is Acinetobacter baumannii. The assay can be described thus: Antimicrobial activity against Acinetobacter baumannii ATCC 19606 assessed as inhibition of microbial growth by microbroth dilution assay. Format: functional. An outline of the steps:
as §1

The subject of assay [6] is Pseudomonas aeruginosa. The assay can be described thus: Antimicrobial activity against Pseudomonas aeruginosa ATCC 27853 assessed as inhibition of microbial growth by microbroth dilution assay. Format: functional. The procedure, abridged:
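Broth microdilution susceptibility test against P. aeruginosa ATCC 27853. Tetracycline at 50 μg/mL served as the positive-control antibiotic. Growth inhibition was read in broth, with MIC values reported.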

Assay [7] deals with Candida albicans. Put plainly: Antimicrobial activity against Candida albicans ATCC 10231 assessed as inhibition of microbial growth by microbroth dilution assay. Type of assay: functional. The procedure, abridged:
(§3)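 Antifungal broth microdilution test against the yeast strain (C. albicans ATCC 10231 or C. neoformans ATCC 66031). Amphotericin B at 2 μg/mL served as the control antifungal. MIC values were taken from the broth panel.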

For assay [8], the system named is Cryptococcus neoformans. Put plainly: Antimicrobial activity against Cryptococcus neoformans ATCC 66031 assessed as inhibition of microbial growth by microbroth dilution assay. Type of assay: functional. An outline of the steps: as §3
The test system of assay [9] is Escherichia coli. Put plainly: Antimicrobial activity against Escherichia coli ATCC 25922 assessed as inhibition of microbial growth by microbroth dilution assay. Format: functional. The procedure, abridged:
as §1

In assay [10] the test system is Plasmodium falciparum. Put plainly: Antiplasmodial activity against Plasmodium falciparum NF54 assessed as inhibition of microbial growth at 10 ug/ml by [3H]hypoxanthine incorporation assay. Format: functional, organism-based. The procedure, abridged: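 In vitro screen against the drug-sensitive P. falciparum NF54 strain using a modified [3H]hypoxanthine incorporation assay. Chloroquine and artesunate were run as positive controls.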

The source made the active and inactive calls. The calls are words filed in the database; no cut-off is given here.

In the case of `Cc1c(O)cc(O)c2c1C[C@@H](CCCCCCC(=O)O)OC2=O`, the minimal inhibitory concentration (MIC) in [1], in [2], in [3], in assay [4], in [5] and in assay [6] was greater than 100 µg/mL throughout. For the same molecule, the MIC in [7], in assay [8] and in [9] was greater than 100 µg/mL throughout.
Regarding `C[C@@H]1[C@H](O)[C@@H](C)/C=C/C=C/C=C/C=C/C=C/C=C/C=C/[C@H](O[C@@H]2O[C@H](C)[C@@H](O)[C@H](N)[C@@H]2O)C[C@@H]2O[C@](O)(C[C@@H](O)C[C@@H](O)[C@H](O)CC[C@@H](O)C[C@@H](O)CC(=O)O[C@H]1C)C[C@H](O)[C@H]2C(=O)O` [AMPHOTERICIN B], the MIC in assay [7] and in [8] was 0.2 µg/mL throughout.
As to `CCCCCCC[C@@H]1Cc2c(C)c(O)c(C(=O)O)c(O)c2CO1`, the MIC in assay [7] was greater than 100 µg/mL; in assay [8], 35 µg/mL. In assay [10], the “growth inhibition (GI)” value was “inactive”.
`O=C1CC[C@H](O)c2cccc(O)c21`: the “growth inhibition (GI)” value in [1], in [2], in assay [3], in assay [4], in assay [5] and in [6] was “inactive” throughout. Further, the “growth inhibition (GI)” value in assay [9] was “inactive”. Also, the minimal inhibitory concentration (MIC) in [7] was found to be 40 µg/mL; in assay [8], 30 µg/mL.
For `CCCCCCC[C@@H]1Cc2c(C)c(O)cc(O)c2C(=O)O1`, the MIC in assay [7] is greater than 100 µg/mL; in [8], 40 µg/mL. Also, the “growth inhibition (GI)” value in assay [10] is “inactive”.
In the case of `Cc1c(O)cc(O)c2c1C[C@@H](CCCCCC(C)O)OC2=O` (some centres not stated), the MIC in assay [1], in assay [2], in assay [3], in assay [4], in assay [5] and in assay [6] was greater than 100 µg/mL in each case. In addition, the MIC in assay [7], in [8] and in assay [9] was greater than 100 µg/mL in each case.
As to `O=C(O)CCCCCC[C@@H]1Cc2cc(O)cc(O)c2C(=O)O1`, the minimum inhibitory concentration (MIC) in assay [1], in assay [2], in assay [3], in [4], in assay [5] and in assay [6] was greater than 100 µg/mL throughout. Further, the minimal inhibitory concentration (MIC) in assay [7], in [8] and in assay [9] was greater than 100 µg/mL each time.
`CC(=O)CCCCC[C@@H]1Cc2c(C)c(O)cc(O)c2C(=O)O1`: the minimal inhibitory concentration (MIC) in assay [1], in [2], in assay [3], in assay [4], in [5] and in [6] was greater than 100 µg/mL in each case. Further, the minimum inhibitory concentration (MIC) in [7], in assay [8] and in assay [9] was greater than 100 µg/mL throughout. Moreover, in [10], the “growth inhibition (GI)” value was “inactive”.
In the case of `Cc1c(O)cc(O)c2c1C[C@@H](CCCCCCCO)OC2=O`, the minimal inhibitory concentration (MIC) in assay [1], in assay [2], in assay [3], in [4], in assay [5] and in assay [6] was greater than 100 µg/mL in each case. Also, the MIC in assay [7], in assay [8] and in [9] was greater than 100 µg/mL throughout.
`CCCCCCC[C@@H]1Cc2c(C)c(O)cc(O)c2CO1`: the MIC in assay [1], in [2], in assay [3], in assay [4], in assay [5] and in [6] was greater than 100 µg/mL throughout. Moreover, the minimum inhibitory concentration (MIC) in assay [7], in [8] and in assay [9] was greater than 100 µg/mL throughout.

By MIC is commonly meant the lowest concentration found to suppress growth.
